# Most compounds without a hit are left out; they make up all but 3.5% or so of the library.
# RGS4 block: RGS4 inhibitors, primary screen, cell-based, HEK293 M3R inducible RGS4, calcium flux. Fluo-4 calcium flux; active compounds read high; triggered by carbachol at its EC20. B-score at 10 µM. 0.45% of 310,000 active. AID 463165, 2010;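 active = B-score, a plate-corrected calcium signal, over three deviations above library mean, with baseline fluorescence within five deviations of library mean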;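 note: RGS4 expression induced by doxycycline in cells with stable M3 receptor; B-score is computed from the integrated fluorescence ratio over baseline after carbachol; higher B-score means a larger calcium signal and so more RGS4 inhibition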
# MrgX1 PAM: positive allosteric modulators of MrgX1, primary screen, HEK293 cells, Fluo-4 calcium flux. Mas-related G-protein coupled receptor member X1 (Homo sapiens), Q96LB2. FDSS; active compounds read high. B-score at 10 µM. 0.63% of 310,000 active. AID 588675, 2011;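 active = plate-corrected calcium response at least 3 library SD above typical, normal starting fluorescence, not activating the receptor alone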;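 note: compound read alongside a low EC10 to EC30 dose of BAM8-22 agonist; peak minus trough fluorescence over baseline measured at the second addition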
# Target sequence (Q96LB2 whole entry, looked up): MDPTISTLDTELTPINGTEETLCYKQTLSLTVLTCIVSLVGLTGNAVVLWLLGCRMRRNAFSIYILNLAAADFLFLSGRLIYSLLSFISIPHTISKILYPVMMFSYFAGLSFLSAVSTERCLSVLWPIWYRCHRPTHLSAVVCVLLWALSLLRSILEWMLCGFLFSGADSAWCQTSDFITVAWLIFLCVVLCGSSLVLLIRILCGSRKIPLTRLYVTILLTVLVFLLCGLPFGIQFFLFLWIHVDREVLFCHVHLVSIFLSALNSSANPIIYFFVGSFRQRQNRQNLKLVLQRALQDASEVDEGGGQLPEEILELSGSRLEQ
# MrgX1 antag: antagonists of human MrgX1 receptor, primary screen, HEK293 cells, Fluo-4 calcium flux; BAM8-22 antagonism; active compounds read low; B-score at 10 µM; 1.3% of 310,000 active;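 active = calcium-response B-score plate-corrected more than 3 library SD below zero, starting fluorescence within 5 deviations, no agonist response on first addition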;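 note: peak minus trough fluorescence over baseline after final BAM8-22 challenge near maximal dose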
# RGS4 pot: RGS4 potentiators or activators, primary screen, cell-based, HEK293 M3R inducible RGS4, calcium flux. carbachol calcium flux Fluo4; active compounds read low. B-score at 10 µM. 0.92% of 310,000 active;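 active = B-score of the integrated calcium signal more than 4 SD below the library mean, with starting fluorescence not abnormally high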;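 note: negative B-score means reduced calcium response which marks RGS4 activation or potentiation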
#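 Assay system: Inducible-RGS4 HEK293 cells carrying M3 receptor | Schedule: Compound preincubation 20 min at room temperature before agonist | Signal: Kinetic calcium fluorescence imaging with Fluo4-AM dye, 2 µM | Read-out basis: B score from integrated fluorescence ratio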
# MrgX1 ag: agonists of human MrgX1 receptor, primary screen, HEK293 cells, Fluo-4 calcium flux; Fluo-4 calcium fluorescence, agonist mode; active compounds read high; 0.44% of 310,000 active; B-score at 10 µM; Mas-related G-protein coupled receptor member X1 (Homo sapiens), Q96LB2; AID 588627, 2011;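 active = calcium response B-score plate-corrected fluorescence ratio at least 3 library SD, with starting fluorescence B-score inside 5 SD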
#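 Test system: HEK293 cells stably expressing human MrgX1 receptor; amount: 15,000 cells per well; doses: compound delivered in addition one of three; times: overnight plating before 1 h dye loading; detection: Fluo-4 NW calcium-flux fluorescence, kinetic read; read-out basis: B-scored fluorescence response ratio; controls: positive and negative controls per plate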
# Numbers without * were called inactive; i = inactive; . = no result shown.
SMILES,RGS4 block,MrgX1 PAM,MrgX1 antag,RGS4 pot,MrgX1 ag
O=C(NCC1CCCO1)c1ccc(OC2CCN(C(=O)C3CC3)CC2)cc1 (configuration not stated),i,i,i,i,i
COc1ccc(C2C(C#N)=C(N)SC(N)=C2C#N)cc1OC,i,i,-4.6*,i,i
O=C1OC(c2ccc(Br)cc2)=N/C1=C\N1CCCCC1,i,i,-5.6*,i,i
CCc1ccc(NC(=O)c2ccc(NC3=NC4CS(=O)(=O)CC4S3)cc2)cc1 (configuration not stated),i,i,i,i,i
CN(C)CCC(Oc1ccccc1OCc1ccccc1)c1ccccc1 (configuration not stated),i,i,i,i,i
Cc1cc(/C=C2/SC(=S)N(c3cccc(C(F)(F)F)c3)C2=O)c(C)n1-c1cccnc1,i,16*,i,i,i
Cc1nnc(SCc2cc(=O)[nH]c(/N=C(\N)Nc3ccccc3Sc3ccccc3)n2)s1,i,i,i,-7.4*,i
COc1cccc(/C=N/Nc2nc(N3CCCC3)nc(N3CCCC3)n2)c1O,i,i,i,-7.7*,i
CC12COC3(C(=O)Nc4cccnc4)CC1CCC32C (configuration not stated),i,i,i,i,i
CCOc1ccc(/C=C/C(=O)c2c(O)cc(C)oc2=O)cc1,i,i,i,i,i
Cc1noc(C)c1COc1ccc(C(=O)Nc2cccnc2)cc1,i,.,.,-7.4*,.
COc1cccc(/C=N/Nc2snc(SC)c2C#N)c1O,i,i,-5.4*,i,i
CCCCC(Sc1nc(N)c(NC(=O)c2ccc(OC)cc2)c(=O)[nH]1)C(=O)O (configuration not stated),i,i,i,i,i
CCOc1cc(CNC2CCCC2)c(Cl)cc1OCC(=O)Nc1ccccc1,i,i,i,-7.2*,i
CCOc1ccc(NC(=O)CN(C)C(=O)c2ccc3nc(CC)c(CC)nc3c2)cc1OCC,i,7.5*,i,i,i
COC(=O)c1cc(C(=O)OC)cc(N2C(=O)CC(Sc3nc(C)cc(C)n3)C2=O)c1 (configuration not stated),i,i,i,i,i
Cc1cc(C)c(C(CC(=O)c2cccs2)C(C#N)C#N)c(C)c1 (configuration not stated),i,i,i,i,i
COC(=O)C1=C(C)NC(C)=C(C(=O)OCC(C)C)C1c1ccccc1[N+](=O)[O-] (configuration not stated),i,i,i,i,31*
NNc1ncnc2c1cnn2-c1ccccc1,i,i,i,i,i
O=C(NC(=S)Nc1ccc(CN2CCCCC2)cc1)c1cccc(OCc2ccccc2)c1,i,i,i,-7.5*,i
N#Cc1cc2ccccc2nc1SCc1ccccn1,i,i,i,i,i
CN(C)/C=C1\C(=O)N(c2ccc([N+](=O)[O-])cc2)N=C1c1ccccc1,i,i,i,i,50*
COc1cccc(C(c2c(C)[nH]n(-c3ccccc3)c2=O)c2c(C)[nH]n(-c3ccccc3)c2=O)c1O,i,i,i,i,i
CN1/C(=C/C=C(/C#N)C(N)=O)C(C)(C)c2ccccc21,i,i,i,i,33*
Cc1ccc(S(=O)(=O)N2CCN(C(=O)C3=COCCO3)CC2)cc1C,i,i,i,i,i
CN1C2CCC1CC(OC(=O)C(CO)c1ccccc1)C2 (configuration not stated),.,i,i,.,i
COc1ccccc1NC(=O)Cn1nc(-c2ccc(Cl)cc2)c2ccccc2c1=O,i,i,i,i,34*
CN1C(=O)C2(c3ccccc31)C1CCCC=C1C(C#N)=C(N)C2(C#N)C#N (configuration not stated),.,6.7*,i,.,i
CN(CC(=O)Nc1ccccc1Cl)C(=O)c1cccc(S(=O)(=O)N2CCN(Cc3ccccc3)CC2)c1,i,i,i,i,i
O=C(c1cccc(C(=O)N(c2ccccn2)C2CCCCC2)c1)N(c1ccccn1)C1CCCCC1,i,i,-6.8*,i,i
